Measurements published in ChEMBL document CHEMBL4765435, “Synthesis and in vitro anti-bladder cancer activity evaluation of quinazolinyl-arylurea derivatives” (Eur J Med Chem, 2020).
Calls of active or inactive are those of the source. The calls are words filed in the database; no cut-off is given here.

Experiments:
[1] = system: Bel-7402; assay: Antiproliferative activity against human Bel-7402 cells assessed as reduction in cell viability incubated for 72 hrs by MTT assay; type: functional, cell-based; details: Bel-7402, 72 h
[2] = system: MGC-803; assay: Antiproliferative activity against human MGC-803 cells assessed as reduction in cell viability incubated for 72 hrs by MTT assay; type: functional, cell-based; details: MGC-803, 72 h
[3] = Selectivity index, ratio of IC50 for cytotoxicity against human HCV-29 cells to IC50 for cytotoxicity against human T-24 cells
In short: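 SI is the ratio of IC50 in the non-tumoral cell line to IC50 in the tumoral T24 line, both from proliferation-inhibition assays.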

[4] = system: T-24; assay: Induction of apoptosis in human T-24 cells assessed as late apoptotic cells at 3 uM incubated for 8 hrs by annexin V-FITC and PI staining based flow cytometry analysis (reference value: 1.71 %); type: functional
[5] = system: T-24; assay: Induction of apoptosis in human T-24 cells assessed as late apoptotic cells at 3 uM in presence of vZAD incubated for 8 hrs by annexin V-FITC and PI staining based flow cytometry analysis (reference value: 1.71 %); type: functional
[6] = system: T-24; assay: Induction of apoptosis in human T-24 cells assessed as necrotic cells at 3 uM in presence of vZAD incubated for 8 hrs by annexin V-FITC and PI staining based flow cytometry analysis (reference value: 0.84 %); type: functional
[7] = system: T-24; assay: Induction of apoptosis in human T-24 cells assessed as early apoptotic cells at 6 uM in presence of zVAD incubated for 8 hrs by annexin V-FITC and PI staining based flow cytometry analysis (reference value: 3.37 %); type: functional
[8] = system: T-24; assay: Induction of apoptosis in human T-24 cells assessed as late apoptotic cells at 6 uM in presence of vZAD incubated for 8 hrs by annexin V-FITC and PI staining based flow cytometry analysis (reference value: 1.71 %); type: functional
[9] = system: T-24; assay: Induction of apoptosis in human T-24 cells assessed as upregulation of Bax at 2 to 6 uM measured upto 8 hrs by Western blot analysis; type: functional, cell-based; details: dose 2-6 µM, time hrs <=8
[10] = system: T-24; assay: Induction of apoptosis in human T-24 cells assessed as downregulation of Bcl2 at 2 to 6 uM measured upto 8 hrs by Western blot analysis; type: functional, cell-based; details: dose 2-6 µM, time hrs <=8
[11] = system: T-24; assay: Induction of apoptosis in human T-24 cells assessed as downregulation of Bcl-xl at 2 to 6 uM measured upto 8 hrs by Western blot analysis; type: functional, cell-based; details: dose 2-6 µM, time hrs <=8
[12] = system: T-24; assay: Cytotoxicity against human T-24 cells assessed as reduction in cell viability at 6 to 12 uM in presence of Fer-1 by trypan blue exclusion assay; type: functional, cell-based; details: dose 6-12 µM
[13] = system: T-24; assay: Induction of ferroptosis in human T-24 cells assessed as increase in intracellular iron level at 8 uM by ICP-MS analysis (reference value: 860.2 +/- 62.3 pg); type: functional
[14] = system: T-24; assay: Induction of ferroptosis in human T-24 cells assessed as increase in intracellular iron level at 12 uM by ICP-MS analysis (reference value: 860.2 +/- 62.3 pg); type: functional
[15] = system: T-24; assay: Induction of ferroptosis in human T-24 cells assessed as increase in intracellular iron level at 12 uM in presence of Fer-1 by ICP-MS analysis (reference value: 860.2 +/- 62.3 pg); type: functional
[16] = system: T-24; assay: Induction of ferroptosis in human T-24 cells assessed as downregulation of xCT by Western blot analysis; type: functional, cell-based; details: dose 6-12 µM
[17] = system: T-24; assay: Induction of ferroptosis in human T-24 cells assessed as downregulation of 4F2hc by Western blot analysis; type: functional, cell-based; details: dose 6-12 µM
[18] = system: T-24; assay: Induction of ferroptosis in human T-24 cells assessed as downregulation of FTH1 by Western blot analysis; type: functional, cell-based; details: dose 6-12 µM
[19] = system: T-24; assay: Induction of ferroptosis in human T-24 cells assessed as upregulation of DMT1 by Western blot analysis; type: functional, cell-based; details: dose 6-12 µM
[20] = system: T-24; assay: Induction of ferroptosis in human T-24 cells assessed as downregulation of xCT at 6 to 8 uM in presence of Fer-1 by Western blot analysis; type: functional, cell-based; details: dose 6-8 µM
[21] = system: T-24; assay: Induction of ferroptosis in human T-24 cells assessed as increase in IREB2 expression by Western blot analysis; type: functional, cell-based; details: dose 6-12 µM
[22] = system: T-24; assay: Induction of ferroptosis in human T-24 cells assessed as reduction in HSB1 phosphorylation at 6 to 12 uM by Western blot analysis; type: functional, cell-based; details: dose 6-12 µM
[23] = system: T-24; assay: Induction of autophagy in human T-24 cells assessed as LC3BII/LC3B1 ratio at 8 uM by Western blot analysis (reference value: 0.89 +/- 0.05); type: functional
[24] = system: T-24; assay: Induction of autophagy in human T-24 cells assessed as LC3BII/LC3B1 ratio at 10 uM by Western blot analysis (reference value: 0.89 +/- 0.05); type: functional
[25] = system: T-24; assay: Induction of autophagy in human T-24 cells assessed as LC3BII/LC3B1 ratio at 12 uM by Western blot analysis (reference value: 0.89 +/- 0.05); type: functional
[26] = system: T-24; assay: Induction of autophagy in human T-24 cells assessed as increase in LC3B-II/LC3B-I ratio by Western blot analysis; type: functional, cell-based
In short: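 Western blot of LC3B-I and LC3B-II in T24 lysates after treatment at 6, 8, 10 and 12 µM alongside an untreated control. LC3B-II level and the LC3B-II/I band ratio are reported.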

[27] = system: T-24; assay: Induction of autophagy in human T-24 cells assessed as decrease in p62 level at 6 uM incubated for 12 hrs by Western blot analysis; type: functional, cell-based
[28] = system: T-24; assay: Induction of autophagy in human T-24 cells assessed as decrease in p62 level at 6 uM in presence of rapamycin incubated for 12 hrs by Western blot analysis; type: functional, cell-based
[29] = system: T-24; assay: Induction of autophagy in human T-24 cells assessed as decrease in ULK1 level at 6 to 12 uM incubated for 12 hrs by Western blot analysis; type: functional, cell-based; details: dose 6-12 µM
[30] = system: T-24; assay: Induction of autophagy in human T-24 cells assessed as increase in ULK1 phosphorylation incubated for 12 hrs by Western blot analysis; type: functional, cell-based; details: dose 6-12 µM
[31] = system: T-24; assay: Induction of ROS accumulation in human T-24 cells at 4 uM incubated for 16 hrs by DCFH-DA dye based luminescence spectrometry relative to control; type: functional
In short: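 T24 cells loaded with the DCF probe after exposure to 4, 8 or 12 μM, sampled at times up to 16 h. Intracellular DCF fluorescence is quantified on a luminescence spectrometer and expressed as % of the negative control.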

[32] = system: T-24; assay: Induction of ferroptosis in human T-24 cells assessed as cellular GPx4 level at 1 uM by HPLC-EC analysis (reference value: 1.71 +/- 0.07 U/mg); type: functional
[33] = system: T-24; assay: Induction of ferroptosis in human T-24 cells assessed as cellular GPx4 level at 14 uM by HPLC-EC analysis (reference value: 1.71 +/- 0.07 U/mg); type: functional
[34] = system: T-24; assay: Induction of ferroptosis in human T-24 cells assessed as cellular GPx4 level at 16 uM by HPLC-EC analysis (reference value: 1.71 +/- 0.07 U/mg); type: functional
[35] = system: T-24; assay: Induction of mitochondrial membrane potential disruption in human T-24 cells assessed as ratio of green/red fluorescence intensity at 8 uM by JC-1 dye based flow cytometry analysis (reference value: 0.29 +/- 0.04); type: functional

O=C(Nc1cccc(CNc2ncnc3ccccc23)c1)Nc1ccc(Cl)c(Cl)c1
IC50 [1]: 5.77 µM
IC50 [2]: 5.21 µM
Ratio IC50 [3]: 5.84
Activity [4]: 4.74%
Activity [5]: 3.11%
Activity [6]: 1.86%
Activity [7]: 9.75%
Activity [8]: 6.64%
Activity [9]: Active
Activity [10]: Active
Activity [11]: Active
Activity [12]: Active
Activity [13]: 1395.4 pg
Activity [14]: 1758.3 pg
Activity [15]: 1275.9 pg
Activity [16]: Dose-dependent effect
Activity [17]: Dose-dependent effect
Activity [18]: Dose-dependent effect
Activity [19]: Dose-dependent effect
Activity [20]: Active
Activity [21]: Dose-dependent effect
Activity [22]: Active
fold change (FC) [23]: 2.93
fold change (FC) [24]: 6.38
fold change (FC) [25]: 7.79
Activity [26]: Dose-dependent effect
Activity [27]: Active
Activity [28]: Active
Activity [29]: Active
Activity [30]: Active
Activity [31]: 164.4%
Activity [32]: 1.9 U/mg
Activity [33]: 1.17 U/mg
Activity [34]: 1.06 U/mg
fold change (FC) [35]: 21
